From ChEMBL document CHEMBL2321804, “Development of small-molecule P-gp inhibitors of the N-benzyl 1,4-dihydropyridine type: novel aspects in SAR and bioanalytical evaluation of multidrug resistance (MDR) reversal properties” (Bioorg Med Chem, 2013) come the findings set out here.

SMILES strings stand for the structures.

The target of series [1] is T1, ATP-dependent translocase ABCB1 (Homo sapiens, UniProt P08183). The series is described as follows: Inhibition of human MDR1 expressed in mouse L5178Y cells assessed as […] by measuring fluorescence activity ratio at 1 uM preincubated for 10 mins measured after 40 mins relative to control. The format is cell-based. Summed up:
(§1)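 Transfected P-gp L5178Y subline and parental cells, 1 x 10^6/mL in serum-free McCoy's 5A, were preincubated 10 min at rt with inhibitor (DMSO stock 1.0 mg/mL). Rhodamine 123 followed (5 µL of 0.5 mM), 40 min at 37 °C, then two PBS washes. Flow cytometry on 1 x 10^4 cells. FAR = MDR/parental uptake, each normalised to its own untreated control.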

Series [2] deals with T1, ATP-dependent translocase ABCB1. The series is described as follows: Inhibition of human MDR1 expressed in mouse L5178Y cells assessed as […] by measuring fluorescence activity ratio at 10 uM preincubated for 10 mins measured after 40 mins relative to control. The format is cell-based. The method in brief:
as §1

Series [3] in a line: Cytotoxicity against mouse L5178Y cells expressing p-gp assessed as cell viability at 2.5 uM after 24 hrs by MTT assay. Particulars: read-out: Activity; call rule not given here. The format is ADME, cell-based. Summed up:
(§2)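 Parental L5178Y mouse T-lymphoma cells and the human mdr1-transfected P-gp subline were kept in McCoy's 5A with 10% FCS, 2 mM L-glutamine and gentamicin, 37 °C, 5% CO2; the subline also got colchicine 60 ng/mL. Dihydropyridines were added at 1 to 80 µM final, 24 h at 37 °C. MTT was read at 560 nm after SDS/acetic acid/DMSO lysis. Triplicate runs.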
(In general: Tetrazolium assays rely on reduction of a dye to a coloured formazan, in cell work by metabolically active cells.)

The nature of series [4]: Cytotoxicity against mouse L5178Y cells expressing p-gp assessed as cell viability at 10 uM after 24 hrs by MTT assay. The format is ADME, cell-based. As to conditions: read-out: Activity. The method in brief: as §2
Series [5] can be described thus: Cytotoxicity against mouse L5178Y cells assessed as cell viability at 10 uM after 24 hrs by MTT assay. The format is cell-based. Particulars: read-out: Activity. Summed up:
as §2

The target in series [6] is T1, ATP-dependent translocase ABCB1. The series is described as follows: Inhibition of human MDR1 expressed mouse L5178Y cells assessed as reduction of liposomal daunorubicin IC50 for cytotoxicity at 10 uM after 24 hrs by MTT assay. The format is cell-based.
The nature of series [7]: Cytotoxicity against mouse L5178Y cells assessed as cell viability at 2.5 uM after 24 hrs by MTT assay. The format is cell-based. Particulars: read-out: Activity. Summed up: as §2
Series [8] has as its target T1, ATP-dependent translocase ABCB1. The series is described as follows: Inhibition of human MDR1 expressed mouse L5178Y cells assessed as reduction of liposomal daunorubicin IC50 for cytotoxicity at 2.5 uM after 24 hrs by MTT assay. The format is cell-based. Summed up: (§3)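 Liposomal daunorubicin (DaunoXome) was tested in the P-gp overexpressing L5178Y subline after preincubation with inhibitor at 2.5 µM or higher levels, 24 h at 37 °C, 5% CO2. Readout was MTT, lysis, then A560. IC50 came from mean percent growth inhibition of triplicate runs.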

For series [9] the target is unchanged. The experiment in a line: Inhibition of human MDR1 expressed mouse L5178Y cells assessed as reduction of liposomal daunorubicin IC50 for cytotoxicity at 1 uM after 24 hrs by MTT assay. Also on record: scale not given: the % may be the effect or the level left. Type of series: cell-based.
Series [10] shares this target. The experiment in a line: Inhibition of human MDR1 expressed mouse L5178Y cells assessed as reduction of liposomal daunorubicin IC50 for cytotoxicity at 5 to 10 uM after 24 hrs by MTT assay. The format is cell-based. Summed up: as §3
Series [11] shares this target. The series is described as follows: Inhibition of human MDR1 expressed mouse L5178Y cells assessed as reduction of daunorubicin IC50 for cytotoxicity at 2.5 uM after 24 hrs by MTT assay. The format is cell-based. On the set-up: scale not given: the % may be the effect or the level left. The method in brief:
(§4)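 Daunorubicin at 0.01 to 10 µM was combined with inhibitor at 2.5, 5 or 10 µM in the P-gp overexpressing L5178Y subline, 24 h at 37 °C, 5% CO2. Readout was MTT (4 h), SDS/acetic acid/DMSO lysis, A560. IC50 came from mean percent growth inhibition, n = 3.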

Series [12] shares this target. The experiment in a line: Inhibition of human MDR1 expressed mouse L5178Y cells assessed as reduction of daunorubicin IC50 for cytotoxicity at 5 to 10 uM after 24 hrs by MTT assay. Type of series: cell-based. The method in brief:
as §4

Series [13] has as its system L5178Y. The experiment in a line: Cytotoxicity against mouse L5178Y cells after 24 hrs by MTT assay. The format is functional, cell-based. The method in brief: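 Mouse T-lymphoma L5178Y parental cells and the mdr1-transfected L5178Y mdr subline were grown in McCoy's 5A with 10% FCS (mdr subline kept in colchicine 60 ng/mL). Compounds were tested at 1 to 80 µM final for 24 h at 37 °C in 5% CO2. MTT was added for 4 h, then SDS/acetic acid/DMSO lysis and A560 read-out. Run in triplicate.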

For series [14], the system named is L5178Y. The experiment in a line: Cytotoxicity against mouse L5178Y cells expressing p-gp after 24 hrs by MTT assay. The format is functional, cell-based. The method in brief:
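Daunorubicin, 0.01 to 10 µM, was given to the P-gp expressing L5178Y subline (McCoy's 5A, 10% FCS, colchicine 60 ng/mL) in 96-well plates, 24 h at 37 °C, 5% CO2. MTT (5 mg/mL stock) was added for 4 h, cells were lysed 30 min in SDS/acetic acid/DMSO, and A560 was read. IC50 came from mean percent growth inhibition of triplicate runs.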

The subject of series [15] is L5178Y. The experiment in a line: Ratio of IC50 for mouse L5178Y cells expressing p-gp to IC50 for mouse L5178Y cells. The format is functional. The method in brief: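 Parental L5178Y and P-gp-expressing L5178Y mdr cells were exposed to daunorubicin at 0.01–10 µM plus P-gp inhibitor for 24 h at 37 °C in 5% CO2. Viability was read by MTT (4 h) with SDS/acetic acid/DMSO lysis and A560. IC50s came from mean percent growth inhibition in triplicate, and the ratio is the mdr-line IC50 over the parental IC50.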

T1 sequence (P08183 whole entry): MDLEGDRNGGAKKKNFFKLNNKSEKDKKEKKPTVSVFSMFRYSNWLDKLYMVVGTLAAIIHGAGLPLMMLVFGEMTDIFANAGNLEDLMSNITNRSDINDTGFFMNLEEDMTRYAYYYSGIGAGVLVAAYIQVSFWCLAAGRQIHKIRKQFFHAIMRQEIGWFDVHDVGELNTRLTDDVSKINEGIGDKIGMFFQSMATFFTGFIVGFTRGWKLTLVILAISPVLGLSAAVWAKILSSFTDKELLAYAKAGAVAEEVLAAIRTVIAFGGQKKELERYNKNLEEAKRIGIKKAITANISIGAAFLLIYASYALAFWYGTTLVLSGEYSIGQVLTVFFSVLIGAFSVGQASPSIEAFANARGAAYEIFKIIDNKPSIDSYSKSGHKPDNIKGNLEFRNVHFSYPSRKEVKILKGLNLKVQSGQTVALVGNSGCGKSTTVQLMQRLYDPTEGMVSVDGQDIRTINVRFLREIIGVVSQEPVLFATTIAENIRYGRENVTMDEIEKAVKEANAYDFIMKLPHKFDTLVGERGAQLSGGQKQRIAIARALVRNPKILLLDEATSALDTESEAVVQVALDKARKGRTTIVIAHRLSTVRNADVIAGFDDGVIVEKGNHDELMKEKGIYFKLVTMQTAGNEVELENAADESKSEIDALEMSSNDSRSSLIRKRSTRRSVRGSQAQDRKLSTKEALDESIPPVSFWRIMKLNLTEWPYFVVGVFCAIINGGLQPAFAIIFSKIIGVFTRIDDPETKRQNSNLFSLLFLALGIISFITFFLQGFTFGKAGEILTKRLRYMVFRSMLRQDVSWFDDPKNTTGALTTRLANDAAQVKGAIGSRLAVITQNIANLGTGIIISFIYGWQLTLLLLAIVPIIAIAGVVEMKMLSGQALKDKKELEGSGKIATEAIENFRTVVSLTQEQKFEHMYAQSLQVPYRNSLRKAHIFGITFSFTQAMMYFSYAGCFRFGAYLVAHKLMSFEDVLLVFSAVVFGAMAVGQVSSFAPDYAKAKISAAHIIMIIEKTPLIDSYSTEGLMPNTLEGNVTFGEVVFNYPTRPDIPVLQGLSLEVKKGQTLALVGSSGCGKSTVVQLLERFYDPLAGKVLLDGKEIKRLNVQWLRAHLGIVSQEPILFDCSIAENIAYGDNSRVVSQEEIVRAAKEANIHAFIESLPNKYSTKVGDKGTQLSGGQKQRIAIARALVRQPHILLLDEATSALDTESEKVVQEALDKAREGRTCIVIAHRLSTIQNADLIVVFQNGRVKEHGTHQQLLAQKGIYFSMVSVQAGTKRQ

In the case of `COC(=O)C1=CN(Cc2cccc3ccccc23)C=CC1c1ccccc1` (configuration not stated), the RFU in series [1] is listed as 1.19; in series [2] it was 2.19.

Take `CCOC(=O)C1=CN(Cc2cccc3ccccc23)C=CC1c1ccccc1` (configuration not stated): the RFU in series [1] came to 1.28; in [2] it was 2.74.

In the case of `COC(=O)C1=CN(Cc2ccccc2)C=CC1c1cccc2ccccc12` (configuration not stated), the values for the RFU in series [1] and in [2] were 1.22 and 2.35, respectively.

For `CCOC(=O)C1=CN(Cc2ccccc2)C=CC1c1cccc2ccccc12` (configuration not stated), the RFU in [1] is 1.43; in series [2], 3.45.

For `CCOC(=O)C1=CN(Cc2ccccc2)C=CC1c1cccc(C(F)(F)F)c1` (configuration not stated), the RFU in series [1] came to 1.17; in series [2], 2.33.

With `COC(=O)C1=CN(Cc2ccccc2)C=CC1c1ccc(C)cc1` (configuration not stated), the RFU in [1] is 1.11; in [2], 1.88.

Regarding `COC(=O)C1=CN(Cc2ccccc2)C=CC1c1ccccc1OC` (configuration not stated), the figures for the RFU in series [1] and in series [2] were 1.13 and 1.76, respectively.

In the case of `COC(=O)C1=CN(Cc2ccccc2)C=CC1c1ccc(OC)cc1` (configuration not stated), the RFU in [1] was determined as 0.85; in series [2], 2.95.

On to `CCOC(=O)C1=CN(Cc2ccccc2)C=CC1c1ccc(C)cc1` (configuration not stated), for which the RFU in series [1] is 1.34; in series [2] it was 2.54.

As to `CCOC(=O)C1=CN(Cc2ccccc2)C=CC1c1ccccc1OC` (configuration not stated), the RFU in series [1] was 1.18; in series [2], 2.38.

For `CCOC(=O)C1=CN(Cc2ccccc2)C=CC1c1ccc(OC)cc1` (configuration not stated), the results for the RFU in [1] and in [2] were 1.52 and 3.13, respectively.

For `COC(=O)C1=CN(Cc2ccccc2OC)C=CC1c1ccccc1` (configuration not stated), the figures for the RFU in series [1] and in [2] were 1.82 and 3.97, respectively.

As to `COC(=O)C1=CN(Cc2ccc(OC)cc2)C=CC1c1ccccc1` (configuration not stated), the RFU in [1] was 1.5; in [2], 4.13.

For the compound `COC(=O)C1=CN(Cc2ccc(C)cc2)C=CC1c1ccccc1` (configuration not stated), the RFU turned out to be 1.72 in series [1] and 7.8 in series [2]. The viability at 24 h, 2.5 µM in series [3] is 81%; in [7], 95%. Moreover, the viability at 24 h, 10 µM in series [4] and in [5] was 75% throughout. The outcome in series [6] and in series [8] was Active.

Take `CCOC(=O)C1=CN(Cc2ccccc2OC)C=CC1c1ccccc1` (configuration not stated): the RFU in [1] is listed as 1.72; in series [2], 4.64.

Consider `CCOC(=O)C1=CN(Cc2ccc(OC)cc2)C=CC1c1ccccc1` (configuration not stated), for which the RFU in series [1] came out at 1.32; in series [2], 4.89. Moreover, the Activity is given as above 60% in series [9], “Active” in [10], “Active” in series [6] and “Active” in [8]. Moreover, the viability at 24 h, 10 µM stood at 85% in [4] and 100% in series [5]. In addition, in series [7], the viability at 24 h, 2.5 µM was determined as 97%.

As to `CCOC(=O)C1=CN(Cc2ccc(C)cc2)C=CC1c1ccccc1` (configuration not stated), the results for the RFU in series [1] and in [2] were 2.54 and 7.8, respectively. For the same compound, the figures for the Activity in series [11], in series [6] and in series [12] were above 50%, “Active” and “Active”, respectively.

`COC(=O)C1=CN(Cc2ccccc2)C=CC1c1cccc(Cl)c1` (configuration not stated): the RFU in series [1] was 1.12; in series [2], 1.39.

Consider `COC(=O)C1=CN(Cc2ccccc2)C=CC1c1cccc(Br)c1` (configuration not stated), for which the RFU in series [1] came to 1.05; in series [2] it was 1.22.

For `COC(=O)C1=CN(Cc2ccccc2)C=CC1c1cccc(C(F)(F)F)c1` (configuration not stated), the figures for the RFU in series [1] and in series [2] were 1.05 and 1.53, respectively.

In the case of `CCOC(=O)C1=CN(Cc2ccccc2)C=CC1c1cccc(Cl)c1` (configuration not stated), the RFU stood at 1.25 in series [1] and 2.67 in [2].

As for `CCOC(=O)C1=CN(Cc2ccccc2)C=CC1c1cccc(Br)c1` (configuration not stated), the RFU in series [1] amounted to 1.27; in [2], 2.76.

In the case of `COc1cccc2c1C(=O)c1c(O)c3c(c(O)c1C2=O)C[C@@](O)(C(C)=O)C[C@@H]3O[C@H]1C[C@H](N)[C@H](O)[C@H](C)O1` (stereo in doubt; form 1) [DAUNORUBICIN], the IC50 stood at 0.3 µM in series [13] and 2.32 µM in series [14].

For `COc1cccc2c1C(=O)c1c(O)c3c(c(O)c1C2=O)C[C@@](O)(C(C)=O)C[C@@H]3O[C@H]1C[C@H](N)[C@H](O)[C@H](C)O1` (stereo in doubt; form 2) [DAUNORUBICIN], in series [15], the “Ratio IC50” value is on record as above 10. The IC50 in [13] was 0.73 µM; in series [14], 7.73 µM.

For `COc1ccc(CCN(C)CCCC(C#N)(c2ccc(OC)c(OC)c2)C(C)C)cc1OC` (configuration not stated) [VERAPAMIL], the RFU came to 0.89 in series [1] and 2.94 in series [2].

One may read the IC50 as the midpoint of a concentration-inhibition curve.
